Results published in ChEMBL document CHEMBL1955756, “Design and synthesis of novel sulfonamide-containing bradykinin hB(2) receptor antagonists. Synthesis and structure-relationships of α,α-tetrahydropyranylglycine” (Bioorg Med Chem, 2012).

Legend:
[1] = target: T1, B2 bradykinin receptor (Homo sapiens, UniProt P30411); assay: Displacement of [3H]-Bradykinin from human bradykinin B2 receptor expressed in CHO cells membrane after 60 mins by scintillation counting; type: cell membranes
T1 sequence (P30411 whole entry): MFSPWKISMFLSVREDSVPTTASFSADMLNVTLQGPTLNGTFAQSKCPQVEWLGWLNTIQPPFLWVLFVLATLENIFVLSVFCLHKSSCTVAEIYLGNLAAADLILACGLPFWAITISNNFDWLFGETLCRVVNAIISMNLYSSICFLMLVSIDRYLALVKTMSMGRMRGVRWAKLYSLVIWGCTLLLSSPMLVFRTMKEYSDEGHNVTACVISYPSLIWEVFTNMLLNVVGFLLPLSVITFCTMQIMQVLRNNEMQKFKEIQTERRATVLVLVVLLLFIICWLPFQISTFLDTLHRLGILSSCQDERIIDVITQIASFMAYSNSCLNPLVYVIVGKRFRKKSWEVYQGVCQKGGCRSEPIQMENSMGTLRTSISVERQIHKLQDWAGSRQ

[2] = target: T2, B1 bradykinin receptor (Homo sapiens, UniProt P46663); assay: Displacement of [3H][desArg9]Lys-Bradykinin from human bradykinin B1 receptor expressed in CHO cells; type: cell-based
T2 sequence (P46663 whole entry): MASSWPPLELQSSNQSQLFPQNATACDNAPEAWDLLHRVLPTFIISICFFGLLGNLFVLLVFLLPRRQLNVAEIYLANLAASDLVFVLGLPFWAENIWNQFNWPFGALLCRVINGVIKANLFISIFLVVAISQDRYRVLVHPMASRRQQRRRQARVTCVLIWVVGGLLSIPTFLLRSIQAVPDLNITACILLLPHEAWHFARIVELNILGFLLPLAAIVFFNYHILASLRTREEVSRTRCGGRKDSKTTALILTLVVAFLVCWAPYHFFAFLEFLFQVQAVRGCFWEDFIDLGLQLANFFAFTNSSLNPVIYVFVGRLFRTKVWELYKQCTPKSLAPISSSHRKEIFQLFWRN

[3] = target: T1, B2 bradykinin receptor; assay: Antagonist activity at human bradykinin B2 receptor expressed in dhfr-deficient CHO cells assessed as inhibition of bradykinin-induced inositol monophosphate accumulation preincubated for 15 mins prior bradykinin induction measured after 40 mins by liquid scintillation spectrometry; type: functional, cell-based; settings: read-out: pA2 (converted)
How it was run: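 CHOdhfr-/hB2R cells (1.8×10^5/well) plated overnight at 37 °C, labelled 24 h with myo-[3H]inositol (1 uCi/well). Antagonist pre-incubation 15 min, then BK 1×10^-11 to 1×10^-5 M for 40 min at 37 °C in Hepes pH 7.4 buffer with 25 mM LiCl. IP1 radioactivity by liquid scintillation. Agonist curves fitted for EC50; pA2 = log(CR−1) − log[antagonist].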

[4] = target: T3, B2 bradykinin receptor (Homo sapiens) (UniProt P30411); assay: (§1) Reversible antagonist activity at human bradykinin B2 receptor expressed in dhfr-deficient CHO cells assessed as inhibition of bradykinin-induced inositol monophosphate accumulation at 3 uM preincubated for 15 mins prior bradykinin induction measured after 30 mins washout by liquid scintillation spectrometry; type: functional, cell-based
T3 sequence (whole entry): T1 sequence (P30411 whole entry)
How it was run: (§2)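 Washout in the IP accumulation assay in CHO/hB2R cells: antagonist (3 µM or 100 nM) pre-incubated 15 min, with medium then fully replaced every 15 min in washed cells. BK (2 nM) added and the reaction stopped after one hour; IP formed quantified. Expressed as % inhibition of time-matched BK responses in vehicle-pre-incubated cells.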

[5] = target: T3, B2 bradykinin receptor (Homo sapiens); assay: as §1, with “15” for “30”; type: functional, cell-based; how it was run: as §2
[6] = target: T3, B2 bradykinin receptor (Homo sapiens); assay: as §1, with “45” for “30”; type: functional, cell-based; how it was run: as §2

Structure (SMILES)	Ki [1] [nM]	Ki [2] [nM]	Kb [3] [nM]	inhibition [4] [%]	inhibition [5] [%]	inhibition [6] [%]
Cc1cc(C)c2cccc(OCc3c(Cl)ccc(S(=O)(=O)NC4(C(=O)N5CCN(C(=O)[C@@H](N)CCCCN)CC5)CCOCC4)c3Cl)c2n1	0.1	> 10000	0.398			
Cc1cc(C)c2cccc(OCc3c(Cl)ccc(S(=O)(=O)NC4(C(=O)N5CC[N+](C)(CCC[N+](C)(C)C)CC5)CCOCC4)c3Cl)c2n1	0.1	> 10000	1			
Cc1cc(C)c2cccc(OCc3c(Cl)ccc(S(=O)(=O)NC4(C(=O)N5CCN(C(=O)CCC[N+](C)(C)C)CC5)CCOCC4)c3Cl)c2n1	0.126	> 10000	0.794			
Cc1cc(C)c2cccc(OCc3c(Cl)ccc(S(=O)(=O)NC4(C(=O)N5CC[N+](C)(CCCCCC[N+](C)(C)C)CC5)CCOCC4)c3Cl)c2n1	0.0398	> 10000	3.16			
Cc1cc(C)c2cccc(OCc3c(Cl)ccc(S(=O)(=O)NC4(C(=O)N5CCN(C(=O)[C@@H](N)CCCCNC(=N)N)CC5)CCOCC4)c3Cl)c2n1	0.0631	> 10000				
Cc1cc(C)c2cccc(OCc3c(Cl)ccc(S(=O)(=O)NC4(C(=O)N5CCN(C(=O)[C@@H](N)CCCC[N+](C)(C)C)CC5)CCOCC4)c3Cl)c2n1	0.251	> 10000	0.398			
Cc1cc(C)c2cccc(OCc3c(Cl)ccc(S(=O)(=O)NC4(C(=O)N5CCN(CCC[N+](C)(C)C)CC5)CCOCC4)c3Cl)c2n1	0.316	> 10000				
Cc1cc(C)c2cccc(OCc3c(Cl)ccc(S(=O)(=O)NC4(C(=O)N5CCC(CNCCC[N+](C)(C)C)CC5)CCOCC4)c3Cl)c2n1	0.158	> 10000	2.51			
Cc1cc(C)c2cccc(OCc3c(Cl)ccc(S(=O)(=O)NC4(C(=O)N5CCN(C(=O)[C@@H](N)CCCN(C)C)CC5)CCOCC4)c3Cl)c2n1	0.0501	> 10000	0.123			
Cc1cc(C)c2cccc(OCc3c(Cl)ccc(S(=O)(=O)NC4(C(=O)N5CC[N+]6(CCN(C)CC6)CC5)CCOCC4)c3Cl)c2n1	1	> 10000	1.58			
Cc1cc(C)c2cccc(OCc3c(Cl)ccc(S(=O)(=O)NC4(C(=O)N5CC[N+](C)(CCCC[N+](C)(C)C)CC5)CCOCC4)c3Cl)c2n1	0.0794	> 10000	2			
Cc1cc(C)c2cccc(OCc3c(Cl)ccc(S(=O)(=O)NC4(C(=O)N5CCC(CNCCCC[N+](C)(C)C)CC5)CCOCC4)c3Cl)c2n1	0.0501	> 10000	2.51			
Cc1cc(C)c2cccc(OCc3c(Cl)ccc(S(=O)(=O)NC4(C(=O)N5CCC(CCCC[N+](C)(C)C)CC5)CCOCC4)c3Cl)c2n1	0.631	> 10000	3.98	6	23	-0
Cc1cc(C)c2cccc(OCc3c(Cl)ccc(S(=O)(=O)NC4(C(=O)N5CCN(C(=O)CCCCN)CC5)CCOCC4)c3Cl)c2n1	0.0794	> 10000	0.479			
Cc1cc(C)c2cccc(OCc3c(Cl)ccc(S(=O)(=O)NC4(C(=O)N5CCC(CC[N+](C)(C)C)CC5)CCOCC4)c3Cl)c2n1	0.794	> 10000	3.98			
Cc1cc(C)c2cccc(OCc3c(Cl)ccc(S(=O)(=O)NC4(C(=O)N5CCN(C(=O)[C@@H](N)CCCCN(C)C)CC5)CCOCC4)c3Cl)c2n1	0.0631	> 10000				
